In the library only some 2.6% were active in any assay of this set; here they are far more common.
INS-1E GSIS act: GLuc luminescence reporter in INS-1E cells, primary screen for activators of glucose-dependent secretion of insulin. INS-1E GLuc reporter insulin secretion, 2-3 h. activation, % at 16.6 µM. 370,000 compounds, 0.61% hits. AID 743287, 2014;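 active = lowest replicate activation of at least 40%, so every replicate reaches that level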;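 also: 0% = median of neutral control wells and 100% = median of IBMX positive control wells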
ERAP1 HTS inh: human ERAP1 aminopeptidase inhibitors, primary screen, biochemical, single point, plate reader | Endoplasmic reticulum aminopeptidase 1 (Homo sapiens), Q9NZ08 | recombinant ERAP1, Leu-AMC fluorescence, 60 min | inhibition, % at 10.7 µM | 340,000 compounds, 0.15% hits | AID 652197, 2013;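 active = mean replicate inhibition of at least 30%, or all replicates individually reaching that 30% level; inactive = mean below 30% and not every replicate reaching it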;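 also: 0% = neutral control wells and 100% = L-leucinethiol positive control wells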
miR-122 sensor: miR-122 Renilla sensor signal increase in Huh7, primary screen, miR-122 inhibitor project, cell-based, single point, plate reader. Huh7 miR-122 Renilla luciferase sensor, 48 h; neutral wells = 0, positive control = 100. activation (reporter increase), % at 12.5 µM. 340,000 compounds, 0.3% hits;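 active = mean replicate activation score at least 90 and every replicate individually at or above 90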;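 also: higher luciferase means less miR-122 activity so hits act as miR-122 inhibitors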
CFTR F508del cor: F508del CFTR correction, initial screen, CFBE line, single point; CFBE cells, YFP halide quenching; stimulated with forskolin plus potentiator P3; % fluorescence drop versus neutral controls; activity (quench increase), % at 7.58 µM; 350,000 compounds, 0.36% hits; AID 720511, 2013;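 active = mean added fluorescence quench of at least 8% versus neutral control, with both replicates also reaching 8%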;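 also: cells transiently co-express mutant CFTR-F508del with the halide-sensitive YFP; corrector assay measuring rescue of mutant channel to the surface after 24 h compound exposure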
E-selectin induc: E-selectin induction in HUVECs, primary screen, imaging, HUVEC, immunofluorescence imaging, single point. normalized: neutral wells 0, TNF-alpha wells 100. activation, % at 7.58 µM. 260,000 compounds, 0.37% hits. AID 686992, 2013;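 active = mean E-selectin-positive cell signal at least 10% of the positive control, reached in at least 60% of replicates, without over 20% cell loss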
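material = human umbilical vein endothelial cells (HUVEC), E-selectin induction | quantity = 3,000 cells/well | medium = EGM-2 growth medium on 0.1% gelatin-coated wells | technique = immunofluorescence imaging | read-out basis = % PE-positive cells | control set = TNF-alpha positive control, DMSO neutral control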
DENV2 CPE: inhibitors of DENV2 cytopathic effect, primary screen, cell-based, plate reader, single concentration; CPE inhibition, % at 9.99 µM; DENV2-infected cells, cytopathic effect rescue; 350,000 compounds, 1.7% hits; in the data active = CPE inhibition above about 20%, passing the limit was not always enough; tested in BHK-21 cells;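 also: 0% = median of neutral control wells and 100% = median of positive control wells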
An asterisk follows results filed as active; [ ] = another dose, or the depositor's remark.

COCOc1cccc(CN2CCC(C)(Oc3cccc(C#N)c3)C2)c1 (stereo unspecified) was read as INS-1E GSIS act -6, ERAP1 HTS inh 2, miR-122 sensor 1, CFTR F508del cor 8.7*, E-selectin induc 0 and DENV2 CPE -1.
N#Cc1ccc(-c2csc(NC3=NCCCCC3)n2)cc1 was read as INS-1E GSIS act 10, ERAP1 HTS inh -7, CFTR F508del cor -2 and E-selectin induc 44*.
`COc1ccccc1CNC(=O)C[C@H]1C[C@H]2c3cc(NC(=O)Nc4ccc(C(F)(F)F)cc4)ccc3O[C@H]2[C@@H](CO)O1` gave INS-1E GSIS act -11, ERAP1 HTS inh 1, miR-122 sensor 2[16.7 µM], CFTR F508del cor 1, E-selectin induc 0 and DENV2 CPE -1.
Screening COc1ccccc1S(=O)(=O)N(C)C[C@H]1Oc2cc(C#CCC(C)C)ccc2S(=O)(=O)N([C@@H](C)CO)C[C@@H]1C returned INS-1E GSIS act -27, ERAP1 HTS inh 6, miR-122 sensor 47[16.7 µM], CFTR F508del cor 0 and DENV2 CPE 103*.
Screening Cc1ccccc1-c1cc(C(=O)NCc2cccc(Br)c2)nn1CC1CC(c2cccc([N+](=O)[O-])c2)=NO1 (stereo unspecified) returned INS-1E GSIS act 6, CFTR F508del cor -2, E-selectin induc 0 and DENV2 CPE 34*.
For Cc1ccc(C(=O)NC(=S)Nc2ccc(-c3cc4ccccc4oc3=O)cc2)c(C)c1 the results were miR-122 sensor -1.
`Cc1ccc(-n2nc3c(=O)n(CC(=O)NCc4cccs4)nc(C)c3c2C)cc1` gave INS-1E GSIS act 10, ERAP1 HTS inh -2, miR-122 sensor -3, CFTR F508del cor -3, E-selectin induc 0 and DENV2 CPE 54*.
For COC(=O)[C@@]1(Cc2ccccc2CN=[N+]=[N-])COC(c2ccc(OCCCO)cc2)=N1 the results were ERAP1 HTS inh -2, CFTR F508del cor 4 and DENV2 CPE 27*.
`OC(c1ccccc1)(c1ccccc1)C1CCN(CCCOc2ccc(F)cc2)CC1` gave INS-1E GSIS act -42, ERAP1 HTS inh 1, CFTR F508del cor -1, E-selectin induc 1 and DENV2 CPE -10.
`C[C@H]1CN([C@@H](C)CO)C(=O)Cc2cc(NC(=O)CCC(F)(F)F)ccc2O[C@H]1CN(C)Cc1ccc(-c2ccccc2)cc1` gave INS-1E GSIS act -21, ERAP1 HTS inh 3, miR-122 sensor -8, CFTR F508del cor 0, E-selectin induc 1 and DENV2 CPE 57*.
For C[C@H](CO)N1C[C@H](C)[C@H](CN(C)Cc2ccc(C(F)(F)F)cc2)OCCCC[C@H](C)Oc2ccc(NC(=O)C3CCCCC3)cc2C1=O the results were INS-1E GSIS act -11, miR-122 sensor -11[16.7 µM], CFTR F508del cor 2, E-selectin induc 0 and DENV2 CPE -11.
O=C(NCC1CC1)[C@@H]1[C@@H](CO)[C@@H]2Cn3c(ccc(-c4cccnc4)c3=O)[C@H]1N2C(=O)C1CC1 was read as INS-1E GSIS act 5, ERAP1 HTS inh 0, E-selectin induc 0 and DENV2 CPE 1.
CCOc1cc(N2CCOCC2)c(OCC)cc1NC(=O)CCS(=O)(=O)c1ccc(Cl)cc1 was read as miR-122 sensor 1.
COCCNC(=O)C1(C)CCCN(C(=O)c2ccc(C(F)(F)F)cc2)C1 (stereo unspecified) was read as INS-1E GSIS act -2, ERAP1 HTS inh 4, CFTR F508del cor 0, E-selectin induc 0 and DENV2 CPE 50*.
C/C=C/c1ccc2c(c1)O[C@@H](CN(C)Cc1ccncc1)[C@@H](C)CN([C@H](C)CO)S2(=O)=O was read as INS-1E GSIS act -6, ERAP1 HTS inh 1, miR-122 sensor 0[16.7 µM], CFTR F508del cor 2, E-selectin induc 0 and DENV2 CPE 0.
Screening C[C@H]1[C@@H](Cc2cc(Cl)cc(Cl)c2)N(c2ccccc2)c2ccccc2CN1Cc1ccccc1 returned INS-1E GSIS act -8, CFTR F508del cor 6, E-selectin induc 1 and DENV2 CPE 43*.
For C[C@@H]1CN([C@@H](C)CO)C(=O)Cc2cc(NC(=O)c3ccncc3)ccc2O[C@@H]1CN(C)S(C)(=O)=O the results were INS-1E GSIS act 12, ERAP1 HTS inh 0, miR-122 sensor -1[16.7 µM], CFTR F508del cor -1, E-selectin induc 37* and DENV2 CPE -5.
Screening C/C=C/c1ccc([C@@H]2[C@H](CO)N(C(=O)CC3CC3)C23CN(S(C)(=O)=O)C3)cc1 returned INS-1E GSIS act -4, ERAP1 HTS inh -2, CFTR F508del cor 1, E-selectin induc 0 and DENV2 CPE 9.
